# Source: ChEMBL document CHEMBL1128678, “Preparation of 18F-labeled muscarinic agonist with M2 selectivity” (J Med Chem, 1995)
# Where “and” joins values, the source holds several entries; their conditions need not be identical. Equal values may be shown once.
# What was measured:
# [1] = biological target: T1, Muscarinic acetylcholine receptor M2 (Rattus norvegicus, UniProt P10980); test: In vitro binding affinity towards Muscarinic acetylcholine receptor M2 was determined by measuring its ability to displace [3H]-AF-DX 384 from rat heart membranes; parameters: species or system Membrane
# T1 sequence (P10980 whole entry): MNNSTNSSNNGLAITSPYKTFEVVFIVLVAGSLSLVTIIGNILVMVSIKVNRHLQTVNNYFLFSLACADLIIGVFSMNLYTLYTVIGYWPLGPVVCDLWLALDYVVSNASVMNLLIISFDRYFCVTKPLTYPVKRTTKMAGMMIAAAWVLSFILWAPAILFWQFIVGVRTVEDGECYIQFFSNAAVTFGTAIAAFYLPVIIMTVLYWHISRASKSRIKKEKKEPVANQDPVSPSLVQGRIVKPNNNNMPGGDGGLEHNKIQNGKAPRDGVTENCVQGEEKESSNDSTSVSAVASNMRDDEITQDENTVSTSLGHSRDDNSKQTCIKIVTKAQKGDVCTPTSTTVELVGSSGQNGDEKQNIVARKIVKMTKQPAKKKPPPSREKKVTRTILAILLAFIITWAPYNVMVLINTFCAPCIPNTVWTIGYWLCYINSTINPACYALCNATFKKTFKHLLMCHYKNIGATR
# Outline: (§1)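 Displacement binding performed by NovaScreen. For M1, the tracer was [3H]pirenzepine with bovine striatal membranes. For M2, it was [3H]AF-DX 384 with rat heart membranes. Ki values in nM were calculated by LIGAND analysis.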
# [2] = biological target: T2, Muscarinic acetylcholine receptor M1 (Bos taurus, UniProt Q8WMX0); test: In vitro binding affinity towards Muscarinic acetylcholine receptor M1 was determined by measuring its ability to displace [3H]pirenzepine from bovine striatal membranes; parameters: species or system Striatum, Membrane; outline: as §1
# T2 sequence (Q8WMX0 whole entry): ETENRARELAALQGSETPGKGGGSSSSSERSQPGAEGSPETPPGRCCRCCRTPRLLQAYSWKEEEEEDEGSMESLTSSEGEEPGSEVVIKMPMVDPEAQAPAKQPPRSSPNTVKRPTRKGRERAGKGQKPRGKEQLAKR
# [3] = biological target: Muscarinic acetylcholine receptor M3 (Cavia porcellus, UniProt Q8VH26); test: In vitro binding affinity towards Muscarinic acetylcholine receptor M3 was determined by measuring its ability to displace [3H]-N-methyl- Scopolamine from guinea pig ileum; format: tissue-based
# Rattus norvegicus [4] = test: In vivo biodistribution in blood after 120 min of administration in rat; format: ADME, organism-based; settings: 2 h
# Outline: (§2)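 [18F] tracer formulated in PBS with under 10% ethanol; 15 μCi given by tail vein to Sprague-Dawley rats (200–250 g). Groups of five sacrificed at 15, 60 or 120 min. Brain dissected into 11 regions, with blood, heart, bone and lung also collected. Tissues weighed and counted, and % ID/g calculated; n = 5 or 6.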
# Rattus norvegicus [5] = test: In vivo biodistribution in blood after 15 min of administration in rat; format: ADME, organism-based; settings: 0.25 h; outline: as §2
# Rattus norvegicus [6] = test: In vivo biodistribution in blood after 60 min of administration in rat; format: ADME, organism-based; settings: 1 h; outline: as §2
# Rattus norvegicus [7] = test: In vivo biodistribution in blood at 60 min for no inhibitor was co-injected in rat; format: ADME, organism-based; settings: 1 h
# Rattus norvegicus [8] = test: In vivo biodistribution in bone after 120 min of administration in rat; format: ADME, organism-based, Bone element; settings: 2 h; outline: as §2
# Rattus norvegicus [9] = test: In vivo biodistribution in LT-THAL after 120 min of administration in rat; format: ADME, organism-based; settings: 2 h; outline: as §2
# Rattus norvegicus [10] = test: In vivo biodistribution in LT-THAL after 60 min of administration in rat; format: ADME, organism-based; settings: 1 h; outline: as §2
# Rattus norvegicus [11] = test: In vivo biodistribution in LT-THAL at 60 min for no inhibitor was co-injected in rat; format: ADME, organism-based; settings: 1 h
# Rattus norvegicus [12] = test: In vivo biodistribution in MEDULL after 120 min of administration in rat; format: ADME, organism-based; settings: 2 h; outline: as §2
# Rattus norvegicus [13] = test: In vivo biodistribution in MEDULL after 15 min of administration in rat; format: ADME, organism-based; settings: 0.25 h; outline: as §2
# Rattus norvegicus [14] = test: In vivo biodistribution in MEDULL after 60 min of administration in rat; format: ADME, organism-based; settings: 1 h; outline: as §2
# Rattus norvegicus [15] = test: In vivo biodistribution in PONS after 120 min of administration in rat; format: ADME, organism-based; settings: 2 h; outline: as §2
# Rattus norvegicus [16] = test: In vivo biodistribution in PONS after 15 min of administration in rat; format: ADME, organism-based; settings: 0.25 h; outline: as §2
# Rattus norvegicus [17] = test: In vivo biodistribution in PONS after 60 min of administration in rat; format: ADME, organism-based; settings: 1 h; outline: as §2
# Rattus norvegicus [18] = test: In vivo biodistribution in LT-CTX after 120 min of administration in rat; format: ADME, organism-based; settings: 2 h; outline: as §2
# Rattus norvegicus [19] = test: In vivo biodistribution in LT-CTX after 15 min of administration in rat; format: ADME, organism-based; settings: 0.25 h; outline: as §2
# Rattus norvegicus [20] = test: In vivo biodistribution in LT-CTX after 60 min of administration in rat; format: ADME, organism-based; settings: 1 h; outline: as §2
# Rattus norvegicus [21] = test: In vivo biodistribution in LT-CTX at 60 min for no inhibitor was co-injected in rat; format: ADME, organism-based; settings: 1 h
# Rattus norvegicus [22] = test: In vivo biodistribution in LT-HIPP after 120 min of administration in rat; format: ADME, organism-based; settings: 2 h; outline: as §2
# Rattus norvegicus [23] = test: In vivo biodistribution in LT-HIPP after 15 min of administration in rat; format: ADME, organism-based; settings: 0.25 h; outline: as §2
# Rattus norvegicus [24] = test: In vivo biodistribution in LT-HIPP after 60 min of administration in rat; format: ADME, organism-based; settings: 1 h; outline: as §2
# Rattus norvegicus [25] = test: In vivo biodistribution in LT-HIPP at 60 min for no inhibitor was co-injected in rat; format: ADME, organism-based; settings: 1 h
# Rattus norvegicus [26] = test: In vivo biodistribution in LT-STR after 120 min of administration in rat; format: ADME, organism-based; settings: 2 h; outline: as §2
# Rattus norvegicus [27] = test: In vivo biodistribution in LT-STR after 15 min of administration in rat; format: ADME, organism-based; settings: 0.25 h; outline: as §2
# Rattus norvegicus [28] = test: In vivo biodistribution in LT-STR after 60 min of administration in rat; format: ADME, organism-based; settings: 1 h; outline: as §2
# Rattus norvegicus [29] = test: In vivo biodistribution in LT-STR at 60 min for no inhibitor was co-injected in rat; format: ADME, organism-based; settings: 1 h
# Rattus norvegicus [30] = test: In vivo biodistribution in CBLL after 120 min of administration in rat; format: ADME, organism-based; settings: 2 h; outline: as §2
# Rattus norvegicus [31] = test: In vivo biodistribution in CBLL after 15 min of administration in rat; format: ADME, organism-based; settings: 0.25 h; outline: as §2
# Rattus norvegicus [32] = test: In vivo biodistribution in CBLL after 60 min of administration in rat; format: ADME, organism-based; settings: 1 h; outline: as §2
# Rattus norvegicus [33] = test: In vivo biodistribution in CBLL at 60 min for no inhibitor was co-injected in rat; format: ADME, organism-based; settings: 1 h
# Rattus norvegicus [34] = test: In vivo biodistribution in lung after 60 min of administration in rat; format: ADME, organism-based; settings: 1 h; outline: as §2
# Rattus norvegicus [35] = test: In vivo biodistribution in lung at 60 min for no inhibitor was co-injected in rat; format: ADME, organism-based; settings: 1 h
# Outline: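 [18F]tracer formulated in phosphate-buffered saline (<10% ethanol), 15 μCi injected via tail vein into Sprague-Dawley rats (200–250 g); no inhibitor co-injected. Animals sacrificed in groups of five at 60 min postinjection. Lung sample collected, weighed, counted for activity, and % ID/g calculated (n = 5 or 6).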
# Rattus norvegicus [36] = test: In vivo biodistribution in heart at 60 min as a function of 5 nM of (R,R) IQNB (inhibitor) in rat; format: ADME, organism-based; settings: 1 h
# Rattus norvegicus [37] = test: In vivo biodistribution in heart at 60 min for no inhibitor was co-injected in rat; format: ADME, organism-based; settings: 1 h
# Rattus norvegicus [38] = test: In vivo biodistribution in lung after 120 min of administration in rat; format: ADME, organism-based; settings: 2 h; outline: as §2
# Rattus norvegicus [39] = test: In vivo biodistribution in lung after 15 min of administration in rat; format: ADME, organism-based; settings: 0.25 h; outline: as §2
# [40] = In vivo biodistribution in bone at 60 min for no inhibitor was co-injected in rat; format: ADME, organism-based, Bone element; settings: 1 h
# [41] = In vivo biodistribution in heart after 120 min of administration.; format: ADME, organism-based; settings: 2 h; outline: as §2
# Rattus norvegicus [42] = test: In vivo biodistribution in heart after 15 min of administration in rat; format: ADME, organism-based; settings: 0.25 h; outline: as §2
# Rattus norvegicus [43] = test: In vivo biodistribution in heart after 60 min of administration in rat; format: ADME, organism-based; settings: 1 h; outline: as §2
# Rattus norvegicus [44] = test: In vivo biodistribution in heart at 60 min as a function of 500 nM of (R,S) -fluoromethyl QNB(inhibitor) in rat; format: ADME, organism-based; settings: 1 h
# Rattus norvegicus [45] = test: In vivo biodistribution in bone after 15 min of administration in rat; format: ADME, organism-based, Bone element; settings: 0.25 h; outline: as §2
# Rattus norvegicus [46] = test: In vivo biodistribution in bone after 60 min of administration in rat; format: ADME, organism-based, Bone element; settings: 1 h; outline: as §2
# Rattus norvegicus [47] = test: In vivo biodistribution in LT-CTX at 60 min for no inhibitor was co-injected co-injected in rat; format: ADME, organism-based; settings: 1 h
# Rattus norvegicus [48] = test: In vivo biodistribution in MEDULL at 60 min for no inhibitor was co-injected in rat; format: ADME, organism-based; settings: 1 h
# Muscarinic acetylcholine receptor M3, sequence (Q8VH26 whole entry): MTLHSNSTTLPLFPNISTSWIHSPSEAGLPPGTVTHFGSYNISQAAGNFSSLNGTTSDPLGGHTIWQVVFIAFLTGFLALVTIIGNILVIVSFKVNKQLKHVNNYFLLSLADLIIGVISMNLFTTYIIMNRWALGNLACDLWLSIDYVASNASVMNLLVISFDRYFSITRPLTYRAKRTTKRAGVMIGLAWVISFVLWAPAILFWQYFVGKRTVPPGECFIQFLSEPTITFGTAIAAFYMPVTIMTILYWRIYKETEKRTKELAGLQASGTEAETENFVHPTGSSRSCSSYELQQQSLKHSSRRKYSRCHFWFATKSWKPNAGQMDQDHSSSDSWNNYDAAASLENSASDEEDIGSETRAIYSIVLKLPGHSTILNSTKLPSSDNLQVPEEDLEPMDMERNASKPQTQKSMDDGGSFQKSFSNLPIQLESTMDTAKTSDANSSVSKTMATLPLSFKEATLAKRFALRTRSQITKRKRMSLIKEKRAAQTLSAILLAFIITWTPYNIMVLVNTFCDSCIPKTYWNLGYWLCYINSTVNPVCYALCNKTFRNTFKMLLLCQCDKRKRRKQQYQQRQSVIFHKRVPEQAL
smiles,measurement,setting,value
CCCCCSc1nsnc1C1=CCN(C)CC1,Ki,[1],0.004 µM
same,Ki,[2],0.036 µM
same,Ki,[3],> 10 µM
CN1CCC=C(c2nsnc2SCCCCCF)C1,Ki,[1],0.0063 µM
same,Ki,[2],0.0023 µM
same,Ki,[3],0.16 µM
CN1CCC=C(c2nsnc2SCCCF)C1,Ki,[1],0.0022 µM
same,Ki,[2],0.0074 µM
same,Ki,[3],0.0797 µM
CCCSc1nsnc1C1=CCN(C)CC1,Ki,[1],0.0015 µM
same,Ki,[2],0.023 µM
same,Ki,[3],0.163 µM
CN1CCC=C(c2nsnc2SCCF)C1,Ki,[1],0.0018 µM
same,Ki,[2],0.025 µM
same,Ki,[3],> 10 µM
CN1CC=C(c2nsnc2SCCC[18F])CC1,ID/g,Rattus norvegicus [4],0.1%
same,ID/g,Rattus norvegicus [5],0.181%
same,ID/g,Rattus norvegicus [6],0.124%
same,ID/g,Rattus norvegicus [7],0.126% and 0.13% and 0.18%
same,ID/g,Rattus norvegicus [8],0.993%
same,ID/g,Rattus norvegicus [9],0.153%
same,ID/g,Rattus norvegicus [10],0.293%
same,ID/g,Rattus norvegicus [11],0.413% and 0.45% and 0.56%
same,ID/g,Rattus norvegicus [12],0.226%
same,ID/g,Rattus norvegicus [13],0.788%
same,ID/g,Rattus norvegicus [14],0.438%
same,ID/g,Rattus norvegicus [15],0.238%
same,ID/g,Rattus norvegicus [16],0.824%
same,ID/g,Rattus norvegicus [17],0.385%
same,ID/g,Rattus norvegicus [18],0.139%
same,ID/g,Rattus norvegicus [19],1.125%
same,ID/g,Rattus norvegicus [20],0.368%
same,ID/g,Rattus norvegicus [21],0.484% and 0.52%
same,ID/g,Rattus norvegicus [22],0.119%
same,ID/g,Rattus norvegicus [23],0.826%
same,ID/g,Rattus norvegicus [24],0.363%
same,ID/g,Rattus norvegicus [25],0.429% and 0.47% and 0.65%
same,ID/g,Rattus norvegicus [26],0.123%
same,ID/g,Rattus norvegicus [27],0.861%
same,ID/g,Rattus norvegicus [28],0.353%
same,ID/g,Rattus norvegicus [29],0.448% and 0.46% and 0.64%
same,ID/g,Rattus norvegicus [30],0.154%
same,ID/g,Rattus norvegicus [31],0.766%
same,ID/g,Rattus norvegicus [32],0.285%
same,ID/g,Rattus norvegicus [33],0.382% and 0.44% and 0.47%
same,ID/g,Rattus norvegicus [34],0.261%
same,ID/g,Rattus norvegicus [35],0.372%
same,ID/g,Rattus norvegicus [36],0.13% and 0.43% and 0.49% and 0.46% and 0.44% and 0.54% and 0.63% and 0.42%
same,ID/g,Rattus norvegicus [37],0.171%
same,ID/g,Rattus norvegicus [38],0.156%
same,ID/g,Rattus norvegicus [39],0.871%
same,ID/g,[40],0.501%
same,ID/g,[41],0.096%
same,ID/g,Rattus norvegicus [42],0.324%
same,ID/g,Rattus norvegicus [43],0.121%
same,ID/g,Rattus norvegicus [44],0.17% and 0.44% and 0.43% and 0.39% and 0.48% and 0.56% and 0.61%
same,ID/g,Rattus norvegicus [45],0.225%
same,ID/g,Rattus norvegicus [46],0.762%
same,ID/g,Rattus norvegicus [47],0.7%
same,ID/g,Rattus norvegicus [48],0.529% and 0.63% and 0.71%
